Source: PubChem BioAssay (Johns Hopkins Ion Channel Center)
TRPC4 agonist: activators of mouse TRPC4 channel; Q9QUQ5; HEK293 TRPC4beta/mu-opioid, Fluo4 calcium fluorescence; hits give high values; B-score at 10 µM; hit rate 0.49% among 310,000;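 active = B-score above 5 SD of library B-scores, and initial fluorescence ratio not above library mean plus 5 SD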;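 note: positive B-score marks a calcium rise read as TRPC4 activation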
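Assay system: HEK293 cells stably co-expressing mouse TRPC4beta and mu-opioid receptor / Timing: Fluo4 dye loading 45 min at room temperature, 110 s recording / Signal: Fluo4 calcium-sensitive dye fluorescence, kinetic, 1 Hz baseline / Read-out: integrated baseline-normalised fluorescence ratio, converted to per-well B score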
TRPC6 act: mouse TRPC6 channel activation. Q61143. HEK293-TRPC6 membrane potential dye fluorescence; hits give high values. B-score at 10 µM. hit rate 0.13% among 310,000;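 active = B-score of the integrated fluorescence ratio above library mean plus 3 SD, and starting fluorescence ratio within library mean plus 5 SD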;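 note: higher score means more depolarization so channel activation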
Target sequence (Q61143 whole entry, looked up): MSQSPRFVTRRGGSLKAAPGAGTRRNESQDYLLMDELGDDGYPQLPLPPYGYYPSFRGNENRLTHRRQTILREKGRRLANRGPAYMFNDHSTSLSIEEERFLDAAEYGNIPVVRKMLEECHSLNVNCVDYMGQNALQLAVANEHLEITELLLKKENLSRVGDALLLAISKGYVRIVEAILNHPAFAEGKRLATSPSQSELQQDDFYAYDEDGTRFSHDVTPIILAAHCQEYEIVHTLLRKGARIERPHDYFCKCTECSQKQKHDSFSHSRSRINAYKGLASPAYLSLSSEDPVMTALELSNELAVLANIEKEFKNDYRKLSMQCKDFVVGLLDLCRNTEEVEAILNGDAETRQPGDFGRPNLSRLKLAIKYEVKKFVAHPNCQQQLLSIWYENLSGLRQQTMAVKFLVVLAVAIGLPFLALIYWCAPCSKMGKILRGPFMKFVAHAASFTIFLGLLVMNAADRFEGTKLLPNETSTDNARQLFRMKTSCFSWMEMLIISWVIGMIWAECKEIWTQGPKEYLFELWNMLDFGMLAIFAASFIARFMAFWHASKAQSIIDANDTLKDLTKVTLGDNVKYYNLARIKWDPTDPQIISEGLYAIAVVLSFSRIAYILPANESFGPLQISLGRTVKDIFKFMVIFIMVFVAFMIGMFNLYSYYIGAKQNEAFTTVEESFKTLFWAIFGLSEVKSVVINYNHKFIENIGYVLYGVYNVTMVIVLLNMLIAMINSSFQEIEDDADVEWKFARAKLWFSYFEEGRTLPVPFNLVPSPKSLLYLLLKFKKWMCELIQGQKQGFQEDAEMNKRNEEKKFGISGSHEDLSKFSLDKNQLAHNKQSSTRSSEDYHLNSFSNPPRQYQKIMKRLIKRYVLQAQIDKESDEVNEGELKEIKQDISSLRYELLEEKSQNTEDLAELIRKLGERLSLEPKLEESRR
TRPC4 inh: inhibitors of mouse TRPC4 channel; Q9QUQ5; HEK293 TRPC4beta/mu-opioid, DAMGO-evoked Fluo4 calcium flux; hits give low values; B-score at 10 µM; hit rate 0.39% among 300,000; AID 2247;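 active = B-score over 3 SD under the library average, no early fluorescence shift, positive overall ratio signal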
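test system = HEK293 cells with stable TRPC4beta plus mu-opioid receptor expression | detection = Fluo4 Ca2+ flux fluorescence | read-out = integrated fluorescence ratio relative to baseline, converted to per-well B score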
TRPC4 PAM: allosteric potentiators of mouse TRPC4 channel. Q9QUQ5. HEK293 TRPC4beta/mu-opioid, DAMGO EC20, Fluo-4 Ca2+ flux; hits give high values. B-score at 10 µM. hit rate 0.42% among 310,000;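 active = B-score of calcium response area above 5 SD of library B-scores, with initial fluorescence ratio within 5 SD of library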;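 note: B-score of integrated fluorescence ratio over time as area under calcium response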
TRPC6 inh: mouse TRPC6 channel inhibition; B-score at 10 µM; Q61143; hit rate 1.1% among 310,000; HEK293-TRPC6, membrane potential dye, ACh-evoked depolarization; hits give low values;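 active = B-score under library mean minus 3 SD, initial fluorescence not abnormally high, positive integrated signal ratio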;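 note: B-score derived from integrated fluorescence ratio over the kinetic read; more negative B-score means stronger inhibition of depolarization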
TRPC4 spec 2: mouse TRPC4 off-target activity of TRPC6 inhibitors, second screen | hit rate 42% among 920 | inhibition, % at 10 µM | AID 2776 | HEK293 TRPC4/MOR, membrane potential dye fluorescence; channel activated by saturating DAMGO dose | shares compounds with TRPC6 inh;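 active = compounds whose fluorescence signal differed from control wells by over 3 SD, either direction, in both duplicate plates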
TRPC4 spec: tests whether TRPC6 inhibitors also affect mouse TRPC4; shares compounds with TRPC6 inh; HEK293 TRPC4/mu-opioid, membrane potential fluorescence; activity change, negative = inhibition, % at 10 µM; hit rate 61% among 920;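 active = rise or fall in signal beyond 3 SD of buffer-only wells in both replicate plates, either sign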;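 note: integrated kinetic ratio of fluorescence range over baseline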
HEK293 MPD ctr 2-1: parental HEK293 nonspecific activity of TRPC6 inhibitors, second screen. shares compounds with TRPC6 inh. parental HEK293 membrane potential dye fluorescence; maximal acetylcholine challenge after compound addition. signal change vs control, % at 10 µM. hit rate 31% among 920. AID 2779;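 active = membrane potential signal moving either way by over 3 SD of the maximum-effect control, in both duplicate plates, meaning non-specific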
HEK293 MPD ctr-1: counter-screen for TRPC6 inhibitors: effect in parental HEK293 cells. parental HEK293 membrane potential dye fluorescence. hit rate 60% among 920. AID 2780. membrane potential signal change, % at 10 µM. shares compounds with TRPC6 inh;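 active = membrane potential signal shifting up or down by more than 3 SD of buffer-only wells, on both duplicate plates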
HEK293 MPD ctr-2: parental HEK293 nonspecific activity of TRPC6 modulators. membrane potential dye fluorescence. shares compounds with TRPC6 inh. hit rate 51% among 2,400. membrane potential signal change, % at 10 µM;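 active = membrane potential signal moves up or down beyond 5 SD from buffer-only wells, on both duplicate plates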
HEK293 MPD ctr 2-2: second counter-screen for TRPC6 modulators: effect in parental HEK293 cells. hit rate 14% among 2,400. shares compounds with TRPC6 inh. inhibition, % at 10 µM. AID 488926. membrane potential dye fluorescence; after compound, maximal acetylcholine stimulation;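 active = membrane potential signal drops by more than 5 SD from the mean control signal, in both duplicate plates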;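 note: plate controls were acetylcholine ECmax control wells for no effect and buffer only wells for full effect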
TRPC4/MOR mod: tests whether TRPC6 modulators also affect mouse TRPC4; percent change from control (negative = decrease, positive = increase), % at 10 µM; shares compounds with TRPC6 inh; HEK293 TRPC4/mu-opioid, membrane potential fluorescence; AID 488927; hit rate 69% among 2,400;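 active = membrane potential signal moved up or down beyond 5 SD of buffer control wells, in both duplicate plates, actives on both sides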;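 note: plate controls were assay buffer wells for no effect and DAMGO maximal-effect wells for full effect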
TRPC4/MOR inh 2: second selectivity test of TRPC6 modulators against mouse TRPC4; shares compounds with TRPC6 inh; HEK293 TRPC4/mu-opioid, membrane potential dye fluorescence; stimulated with maximal-effect DAMGO; inhibition, % at 10 µM; hit rate 55% among 2,400;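 active = drop in membrane potential signal beyond 5 SD of the control wells in both duplicate plates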;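 note: TRPC4 counter screen for TRPC6 hits run under conditions tuned for TRPC6 not TRPC4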
TRPC6 block conf: mouse TRPC6 inhibitor confirmation; shares compounds with TRPC6 inh; HEK293-TRPC6, membrane potential dye, ACh-evoked depolarization; inhibition, % at 10 µM; hit rate 43% among 3,300; AID 488960;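 active = fluorescence ratio falls more than 5 SD below the full-stimulation control mean, in both duplicate runs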;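 note: integrated fluorescence ratio of peak minus minimum over baseline after agonist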
TRPC6 act conf: confirmation of mouse TRPC6 activators; HEK293-TRPC6 membrane potential dye fluorescence, FDSS; shares compounds with TRPC6 inh; activation, % at 10 µM; hit rate 11% among 2,800;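 active = ratio signal rise beyond 5 SD above unstimulated control wells' mean, seen in both duplicate runs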;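 note: plate controls were buffer EC0 wells for no effect and acetylcholine ECmax response for full effect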
Starred values were filed as active, the others as inactive; i = inactive; . = not tested or not shown; + = active, no number; ! = a repeat was not active. Sampled rows, rich in hits. Any-hit rate of the full collection: about 2.3%.

SMILES	TRPC4 agonist	TRPC6 act	TRPC4 inh	TRPC4 PAM	TRPC6 inh	HEK293 MPD ctr-2	HEK293 MPD ctr 2-2	TRPC4/MOR mod	TRPC4/MOR inh 2	TRPC6 block conf	TRPC6 act conf	others
CCN(CC)CCSc1nnc2c3ccccc3n(CCc3ccccc3)c2n1	i	i	i	i	-7.5*	.	.	.	.	i	i	TRPC4 spec 2=18%*;TRPC4 spec=0.5%*;HEK293 MPD ctr 2-1=i;HEK293 MPD ctr-1=-198%*
CC(C)c1ccccc1OCCCCN1CCCCC1	i	i	i	i	i	.	.	.	.	.	.
CCN1CCCC1CNC(=O)C1CCN(Cc2nc(-c3cccc(Br)c3)oc2C)CC1 (configuration not stated)	i	i	i	i	-8.9*	.	.	.	.	i	i	TRPC4 spec 2=60%*;TRPC4 spec=-18%*;HEK293 MPD ctr 2-1=i;HEK293 MPD ctr-1=-240%*
CCN(CC)c1ccc(C(=O)OCC(=O)N2CCN(c3ccccc3)CC2)cc1	i	i	i	i	i	.	.	.	.	.	.
CN1C(=O)c2cccc3c(N(C)C)ccc(c23)C1=O	i	19*	i	i	i	927%*	+	144%*	58%*	.	234%*
Cc1cc(C)c2sc(N(CCCN(C)C)C(=O)c3ccc(Br)s3)nc2c1	i	i	i	i	-9.6*	.	.	.	.	78%*	i	TRPC4 spec 2=35%*;TRPC4 spec=-17%*;HEK293 MPD ctr 2-1=i;HEK293 MPD ctr-1=i
COc1ccc(C)c2sc(N(CCCN(C)C)C(=O)c3ccc4c(c3)OCCO4)nc12	i	i	i	i	-6.9*	.	.	.	.	52%*	i	TRPC4 spec 2=47%*;TRPC4 spec=i;HEK293 MPD ctr 2-1=i;HEK293 MPD ctr-1=i
NCCc1nnc(SCc2ccccc2Cl)o1	i	i	i	i	i	.	.	.	.	.	.
c1ccc(Nc2nc(NCC3CCCO3)c3ccccc3n2)cc1 (configuration not stated)	i	i	-6*	i	-8.8*	.	.	.	.	53%*	i	TRPC4 spec 2=31%*;TRPC4 spec=-15%*;HEK293 MPD ctr 2-1=i;HEK293 MPD ctr-1=-135%*
COc1ccc(-c2cc(C)no2)cc1S(=O)(=O)Nc1cccc(CN2CCCC2)c1	i	i	i	i	i	.	.	.	.	.	.
COc1ccccc1Nc1nc(N)nc(CSC(=S)N2CCC(C)CC2)n1	i	i	i	i	-5.5*	i	i	i	i	78%*	.
COc1ccc(NC(=O)Nc2nc(C)cc(C)n2)c(OC)c1	i	i	i	i	-5.4*	-75%*	i	-15%*	i	i	i
COc1ccc(-n2cc(CNCCc3nc(C)cc(C)n3)c(-c3ccccc3Cl)n2)cc1	i	i	i	i	i	.	.	.	.	.	.
Cc1ccc(F)cc1NC(=O)N1CCN(c2ccnc3cc(Cl)ccc23)CC1	i	i	i	i	-5.3*	-94%*	i	-24%*	i	i	i
COC(=O)CSc1nnc(SCc2ccc(OC)cc2)s1	i	i	i	i	-5.5*	i	i	i	i	i	i
CC(NC(=O)Nc1nnc(C(F)(F)F)s1)(C(F)(F)F)C(F)(F)F	i	i	i	i	-7.3*	.	.	.	.	87%*	.	TRPC4 spec 2=57%*;TRPC4 spec=51%*;HEK293 MPD ctr 2-1=i;HEK293 MPD ctr-1=30%*
O=C1CCN(Cc2ccc(O)cc2)CCN1CCO	i	i	i	i	i	.	.	.	.	.	.
COc1cccc(NC(=O)c2ccc(N3C(=O)C4CCC(C)CC4C3=O)cc2)c1 (configuration not stated)	i	i	i	i	i	.	.	.	.	.	.
CN(C)CCCN(C(=O)CCc1ccccc1)c1nc2c(F)cccc2s1	i	i	i	i	i	.	.	.	.	.	.
CCOC(=O)c1c(NC(=O)COC(=O)CCOc2ccc(C)cc2)sc(C(=O)N(C)C)c1C	i	14*	i	i	i	480%*	i	44%*	66%*	i	i
N#Cc1c(Cc2cccc3ccccc23)nn(CCO)c1N	i	i	i	i	i	.	.	.	.	.	.
Cc1cccc2c(=O)cc(C)n(CC(=O)N3CCOCC3)c12	i	i	i	i	i	.	.	.	.	.	.
COc1ccc[nH]c1=O	i	i	i	i	-6*	i	i	i	i	i	i
CCOc1ccc(NC(=S)c2ccc3ccccc3n2)cc1	i	i	i	i	i	.	.	.	.	.	.
C=CCNC(=O)N1CCc2[nH]c3ccc(F)cc3c2C1	i	i	i	i	-6.2*	240%*	i	18%*	i	82%*	.
CCC[N+]1(CC#CC(O)(c2ccccc2)C2CCCCC2)CCCCC1 (configuration not stated)	i	i	i	i	i	.	.	.	.	.	.
CCOC(=O)c1c(CN2CCOCC2)n(-c2ccccc2)c2cc(Br)c(O)c(CN(C)C)c12	i	i	i	i	i	.	.	.	.	.	.
CCOc1ccc(NC(=O)C(NC(=O)C2CCC(C)CC2)C(C)C)cc1 (configuration not stated)	i	i	i	i	-5.7*	i	i	i	i	i	i
